In ChEMBL document CHEMBL4513216, “Probing the Open Global Health Chemical Diversity Library for Multistage-Active Starting Points for Next-Generation Antimalarials” (ACS Infect Dis, 2020):

Experiment: Toxicity liver stage against HepG2, at 10uM
Type: cell-based
Parameters: test concentration 10 uM, cell line HepG2-A16-CD81EGFP
Details: human, HepG2-A16-CD81EGFP cells; read-out: INHIBITION
In short: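 Uninfected HepG2-A16-CD81EGFP cells, 3 × 10^3 per well, 1536-well, plated on prespotted compound at 10 μM final, parasite-free screening media added to match infected plates; puromycin 10 μM positive, DMSO 0.5% negative; run in parallel with 48 h PbLuc assay at 37 °C, 5% CO2; viability by CellTiter-Glo luminescence, normalized to controls.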

SMILES | cytotoxicity at 10 µM [%]
COc1ccc(-c2noc(C(N)CCSC)n2)cc1 (configuration not stated) | -7.27
O=S(=O)(c1c(F)cccc1F)N1CCC(Cn2cccn2)CC1 | -11.9
Cc1nnc(C[C@@H]2COC[C@H]3CN(C(=O)C4=CCCC4)C[C@@H]23)o1 | -5.86
CC(C)CNC(=O)c1cc2c(s1)CCN2Cc1cccnc1 | -6.16
Cn1cc(CN2CCO[C@H]3C(Cn4cccn4)CC[C@@H]32)cn1 (some centres not stated) | -3.12
CC(=O)N1CCC2(CC1)CNc1ccc(F)cc12 | 1.63
O=C(CC1CCCC1)NCCn1ccc(-c2ccncc2)n1 | 5.97
CCc1nnc(Nc2cccc(C3CCN(c4cnccn4)CC3)n2)s1 | -26.5
CCCC(=O)N1CCC(c2cc3n(n2)[C@@H](C(F)(F)F)C[C@@H](C)N3)CC1 | -10.3
O=c1[nH]c2ccccc2cc1CNCCCN1CCOCC1 | -17.5
O=C1NCC2(CCCN(Cc3ccncc3)C2)Oc2ccccc21 (configuration not stated) | -13.8
O=C(O)C1(Cc2cc(-c3cccc(F)c3)no2)CCOCC1 | -4.97
O=C(c1ccnnc1)N1C[C@@H]2CC[C@H](Oc3cccc(F)c3)[C@@H]2C1 | 2.37
Cc1ccc(F)c2c1CCCN2C(=O)Cc1c(C)nn(C)c1C | 13.6
CC(C)Cc1noc(CNc2cc3c(cc2Cl)OCCCO3)n1 | 6.48
O=C(CC1CCN(CCN2CCCCC2)CC1)N1CCOCC1 | -3.91
COC(=O)CNC(=O)CCc1cc(Cl)cs1 | -5.31
N#Cc1ccc(SCCC(=O)O)cc1 | -2.85
O=C(NCC1CCOC1)c1cc(-c2ccc(F)cc2)[nH]n1 (configuration not stated) | -6.96
CC(C)c1noc(C(C)N2CCC(c3nc4ccccc4[nH]3)CC2)n1 (configuration not stated) | -3.17
O=C1OCCCN1Cc1nc(-c2ccncc2)no1 | 6.77

SMILES | cytotoxicity at 10 µM [%]
CCc1nnc(C(C)N2CCCN(C(=O)OCC(C)C)CC2)o1 (configuration not stated) | 4.96
Cc1c(COC(C)C)cccc1NC(=O)N1CCC(N2CCCC2)C1 (configuration not stated) | -5.56
CCC(NCCn1cccn1)C(=O)Nc1cc(C)on1 (configuration not stated) | 13.4
CC(C)c1ccc(/C=C/CC(=O)NC2CCN(C(N)=O)C2)cc1 (configuration not stated) | 0.838
c1ccc(C2(CNCc3cnc(N4CCOCC4)nc3)CC2)cc1 | -0.813
Cc1ccccc1CC(C)(C)NC(=O)c1cccc(OCC(N)=O)c1 | 2.93
O=C(Cc1cccs1)NS(=O)(=O)c1cccc2cnccc12 | -14.6
O=C(c1sccc1C1CC1)N1CCN(c2nccs2)CC1 | 1.41
CC(=O)c1c(F)cccc1NC1CCN(C(=O)C2CCCCC2)CC1 | 20.7
O=C(CN1CSCC1=O)NCC1CCN(c2ccccc2)C1 (configuration not stated) | 1.19
COc1cc(NC(=O)NC2CC2)ccc1N1CCOC1=O | -6.44
CCS(=O)(=O)CC(=O)NC1CCc2nccn2C1 (configuration not stated) | 17.1
CNC(=O)COc1nc(C(C)(C)C)no1 | -0.425
Cc1c(C(=O)NCCC(C)C)nnn1-c1cccc2c1CCN(C)C2 | 1.31
CCC(C)(C)NC(=O)c1nnn(-c2cccc3c2CCN(C)C3)c1C | -0.663
CC1CCCN(C(=O)NCC(F)F)C1 (configuration not stated) | 13.6
Cn1c(=O)oc2cc(Nc3nccnc3C#N)ccc21 | 2.14
Cn1nc(Br)c2c(NCCS(N)(=O)=O)ncnc21 | 15.8
COc1cc2c(c(OC)c1OC)CCN(CCn1nc(C)cc1C)CC2 | 12.9
Cc1ccc(S(=O)(=O)NC(=O)CCOCc2ccccc2)s1 | -11.2
Cc1cnn(CC(=O)NC2CCCc3cc(OC(F)F)ccc32)c1 (configuration not stated) | -0.653

SMILES | cytotoxicity at 10 µM [%]
CNS(=O)(=O)c1ccc(CNC(=O)N(C)CC(O)COC)cc1 (configuration not stated) | -1.22
CC(C)c1noc(CCNC(=O)N2CCC(O)(C(F)(F)F)C2)n1 (configuration not stated) | 9.74
CCN(C)C(C(=O)Nc1ccc2c(c1)CCC(=O)N2)c1ccccc1 (configuration not stated) | -1.45
CCN1Cc2ccccc2CC2(CCN(CC3CCC3)CC2)C1=O | 4.15
Cc1cc(C(=O)NC2CCc3c(ccc(=O)n3CC3CC3)C2)no1 (configuration not stated) | 2.62
CN1CC2(CCN(C(=O)Cn3ncc4ccccc4c3=O)CC2)OC1=O | -2.96
O=C1CC(C(=O)NCCN2CCOC2=O)c2cc(F)ccc2N1 (configuration not stated) | -0.511
CCCOC1CCCN(C(=O)Cn2cccc(C(F)(F)F)c2=O)C1 (configuration not stated) | -0.912
Cc1cc(NCc2nnc3n2CCC3)n2nc(C)c(C)c2n1 | 1.16
Cc1ccc(CN(CCN(C)C)Cc2nc3ccccc3[nH]2)s1 | 3.34
COc1cccc(-c2cc(CN)ccc2F)c1F | -12.4
Cc1cc(C)n(CCC(=O)N2CCCCC2c2nccs2)n1 (configuration not stated) | 10.3
CN(C)S(=O)(=O)N1CC[C@]2(O)CCN(c3cc(C#N)ccn3)C[C@@H]2C1 | 12.3
Cc1ncc(S(C)(=O)=O)c(N2CCCN(Cc3ccccn3)CC2)n1 | 1.46
CN(C)CCN1CC2(CCCN(c3ccc(Cl)cn3)C2)CCC1=O (configuration not stated) | 2.69
O=C1CCC2(CCCN(c3ncc(Cl)cc3F)C2)CN1CC1CC1 (configuration not stated) | 5.98
Cc1ccc(CN2CCN(c3ncccc3C(N)=O)CC2CCO)cc1 (configuration not stated) | -13.3
CNS(=O)(=O)CCNc1cc(C)nc2cc(C)nn12 | 6.95
Cc1nn(C)c2ncnc(N(C)CC3CCN(CC(C)C)C3)c12 (configuration not stated) | -5.79
Cc1ocnc1C(=O)N1CC[C@@]2(O)CCN(C(=O)N3CCCC3)C[C@H]2C1 | -7.96
CCCc1cc(=O)[nH]c(-c2cccc(CN3CCN4CCCC4C3)c2)n1 (configuration not stated) | -15.2

SMILES | cytotoxicity at 10 µM [%]
COCC[C@]1(O)CCN(C2CCN(C(=O)C3CCC3)CC2)C[C@H]1C | 0.866
CC(C)c1nnc2n1CCN(CC(=O)Nc1sccc1C#N)C2 | -2.6
COc1ccccc1OCCN1CCC(N2CCNC2=O)CC1 | -3.19
N#Cc1cn(C2CC2)c(=O)n(CC(O)c2ccccc2F)c1=O (configuration not stated) | 3.97
Cc1cnn(CC2CN(CC(=O)Nc3sccc3C#N)CCO2)c1 (configuration not stated) | -0.935
COCc1ccccc1C(=O)N1CCCC(n2nc(C)cc2C)C1 (configuration not stated) | -10.5
Cc1nn(C)c(Cl)c1C(=O)NCC(c1ccsc1)N(C)C (configuration not stated) | -10
Cc1ccc(CNC(=O)NCc2csc(C)n2)cn1 | -8.24
CN(C)c1ccc(C(=O)N2CCN(C(=O)N3CCCCC3)CC2)nn1 | -9.14
CN(Cc1nc2c(cnn2C)c(=O)[nH]1)Cc1ccc(F)cc1F | -1.29
COc1cc(CNC(C)Cn2cccn2)cc(OC)c1OC (configuration not stated) | -4.23
COCC1COCCC12CCN(S(=O)(=O)c1cccnc1)CC2 (configuration not stated) | 6.62
COCCN1CCc2c(cnc(-c3ccccc3)c2C(=O)O)C1 | 2.24
CO[C@@H]1CCN(S(=O)(=O)N(C)C)[C@@H]2CN(Cc3cccnc3)C[C@@H]21 | -1.91
Cc1nc(CN2C(=O)CC3(CCN(C(N)=O)CC3)c3ccccc32)cs1 | -1.4
O=C(NC[C@H]1OC[C@@H]2CCN(C3CCOCC3)C[C@@H]21)c1ccncc1 | 4.98
COCCN1CC[C@@H]2CN(Cc3cccnc3OC)C[C@@H]2C1 | 13.6
CCn1cc2c(n1)C(COC)CN(c1ccc(C)nn1)C2 (configuration not stated) | 11.6
O=C(NC1CCCCC1)N1CCC(n2cc3[nH]cccc-3c2=O)CC1 | -5.01
